Measured values reported in ChEMBL document CHEMBL4014308, “Amphiphilic Tobramycin-Lysine Conjugates Sensitize Multidrug Resistant Gram-Negative Bacteria to Rifampicin and Minocycline” (J Med Chem, 2017).
Active and inactive are the calls of the source. No cut-off for these calls is given here.

Legend:
[1] = tested on: Enterobacter cloacae; assay: Potentiation of rifampicin-induced antibacterial activity against multidrug-resistant Enterobacter cloacae 117029 at 4 ug/ml after 18 hrs by checkerboard assay; format: functional
Summary of the method: (§1)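 Checkerboard in Mueller-Hinton broth: antibiotic serially diluted along one axis and adjuvant along the other (10 × 7 matrix). Inoculum from a 0.5 McFarland saline suspension diluted 1:50 in MHB; 18 h at 37 °C, then plate read. MIC is the lowest concentration with no growth. FIC of each agent is its concentration in a no-growth well divided by its MIC alone; FIC index is the sum of both. FIC index ≤0.5 counts as synergy.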

[2] = tested on: Pseudomonas aeruginosa; assay: Potentiation of novobiocin-induced antibacterial activity against Pseudomonas aeruginosa PAO1 at 4 ug/ml after 18 hrs by checkerboard assay; format: functional
[3] = Ratio of cytotoxic concentration against human JIMT1 cells to synergistic concentration for Pseudomonas aeruginosa PAO1 in presence of rifampicin
[4] = tested on: Pseudomonas aeruginosa; assay: Synergistic antibacterial activity against Pseudomonas aeruginosa PAO1 after 18 hrs in presence of trimethoprim by checkerboard assay; format: functional; conditions: PAO1, 18 h
Summary of the method: (§2)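 Checkerboard in MHB: antibiotic diluted along one axis and adjuvant along the other (10 × 7 matrix). Inoculum was a 1:50 dilution in MHB of a 0.5 McFarland saline suspension; incubated 18 h at 37 °C. Each FIC = concentration in the no-growth well divided by the MIC alone; FIC index = sum of both FICs. ≤0.5 synergy, 0.5–4 no interaction, ≥4 antagonism.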

[5] = tested on: Pseudomonas aeruginosa; assay: Potentiation of kanamycin A-induced antibacterial activity against Pseudomonas aeruginosa PAO1 at 4 ug/ml after 18 hrs by checkerboard assay; format: functional; summary of the method: as §1
[6] = tested on: Staphylococcus epidermidis; assay: Antibacterial activity against methicillin-susceptible Staphylococcus epidermidis isolate CANWARD-2008 81388 after 18 hrs by microtiter dilution assay; format: functional; conditions: isolate CANWARD-2008 81388, 18 h
Summary of the method: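 Broth microdilution following CLSI guidelines. An overnight culture was adjusted to 0.5 McFarland in saline, then diluted 1:50 in Mueller-Hinton broth. This inoculum was added in equal volume to 2-fold serial dilutions of agent in MHB and incubated 18 h at 37 °C. MIC was the lowest concentration with no visible growth.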

[7] = tested on: Acinetobacter baumannii; assay: Synergistic antibacterial activity against multidrug-resistant Acinetobacter baumannii AB027 after 18 hrs in presence of rifampicin by checkerboard assay; format: functional; conditions: AB027, 18 h
Summary of the method: (§3)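 Checkerboard in MHB with a 10 × 7 matrix: antibiotic serially diluted along one axis, adjuvant along the other. Inoculum was a 1:50 dilution of a 0.5 McFarland suspension, incubated 18 h at 37 °C and read on a plate reader. Each FIC is the concentration in a no-growth well divided by the MIC alone; FIC index is their sum, with ≤0.5 taken as synergy.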

[8] = tested on: Pseudomonas aeruginosa; assay: Disruption of proton motive force in Pseudomonas aeruginosa PAO1 cytoplasmic membrane assessed as repression of bacterial swimming motility after 20 hrs; format: functional
Summary of the method: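 Swim plates of 0.3% agar with tryptone 5 g/L and NaCl 2.5 g/L, agent mixed into the medium and plates dried 2 h. PAO1 at 1.0 McFarland in 0.85% saline was point-inoculated at the center, and plates incubated 20 h at 37 °C before swim diameter was imaged.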

[9] = tested on: Enterococcus faecalis; assay: Antibacterial activity against Enterococcus faecalis ATCC 29212 after 18 hrs by microtiter dilution assay; format: functional; conditions: ATCC 29212, 18 h
Summary of the method: (§4)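 Broth microdilution per CLSI. Overnight culture adjusted to 0.5 McFarland in saline, diluted 1:50 in Mueller-Hinton broth, and added to an equal volume of 2-fold serial compound dilutions in MHB. Incubated 18 h at 37 °C. MIC taken as the lowest concentration with no visible growth.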

[10] = tested on: Pseudomonas aeruginosa; assay: Potentiation of ceftazidime-induced antibacterial activity against Pseudomonas aeruginosa PAO1 at 4 ug/ml after 18 hrs by checkerboard assay; format: functional; summary of the method: as §1
[11] = Ratio of cytotoxic concentration against human DU145 cells to synergistic concentration for Pseudomonas aeruginosa PAO1 in presence of rifampicin
[12] = Ratio of cytotoxic concentration against human JIMT1 cells to synergistic concentration for Pseudomonas aeruginosa PAO1 in presence of minocycline
[13] = tested on: Pseudomonas aeruginosa; assay: Potentiation of minocycline-induced antibacterial activity against Pseudomonas aeruginosa PAO1 after 25 serial passages at 0.125 times MIC by microtiter dilution assay; format: functional
Summary of the method: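 Sequential passaging of wild-type PAO1 with single drugs or drug combinations. MIC was tested in MHB for 18 h. Cells from the well at half the MIC were adjusted to 0.5 McFarland in saline, diluted 1:50 in fresh MHB and used for the next MIC test. This was repeated for 25 passages, and the fold change in MIC was plotted against passage number.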

[14] = tested on: Pseudomonas aeruginosa; assay: Potentiation of minocycline-induced antibacterial activity against Pseudomonas aeruginosa PAO200 harboring MexAB-oprM deletion mutant after 18 hrs by checkerboard assay; format: functional; summary of the method: as §1
[15] = tested on: Pseudomonas aeruginosa; assay: Potentiation of rifampicin-induced antibacterial activity against multidrug/extremely drug-resistant/colistin-resistant Pseudomonas aeruginosa isolate 101243 assessed as fold reduction in rifampicin MIC at 4 ug/ml after 18 hrs by checkerboard assay relative to control; format: functional
Summary of the method: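 Checkerboard in Mueller-Hinton broth, 10 × 7 matrix, with the adjuvant held at 4 µg/mL. Inoculum from a 0.5 McFarland suspension diluted 1:50; 18 h at 37 °C. Antibiotic MIC (lowest concentration with no growth) with adjuvant is compared with the antibiotic MIC alone, giving a fold reduction.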

[16] = tested on: Klebsiella pneumoniae; assay: Synergistic antibacterial activity against multidrug-resistant Klebsiella pneumoniae 116381 after 18 hrs in presence of minocycline by checkerboard assay; format: functional; conditions: Klebsiella pneumoniae, 116381, 18 h
Summary of the method: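 Checkerboard in Mueller-Hinton broth: antibiotic serially diluted along one axis and adjuvant along the other (10 × 7 matrix). Inoculum was overnight culture set to 0.5 McFarland in saline, then diluted 1:50 in broth. Incubated 18 h at 37 °C. MIC was the lowest concentration with no growth. FIC index is the sum of both FICs (combination concentration ÷ MIC alone); ≤0.5 counted as synergy.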

[17] = tested on: Enterobacter cloacae; assay: Synergistic antibacterial activity against multidrug-resistant Enterobacter cloacae 117029 after 18 hrs in presence of minocycline by checkerboard assay; format: functional; conditions: Enterobacter cloacae, 117029, 18 h; summary of the method: as §3
[18] = tested on: Pseudomonas aeruginosa; assay: Potentiation of rifampicin-induced antibacterial activity against multidrug/extremely drug-resistant/colistin-susceptible Pseudomonas aeruginosa isolate P262-101856 at 4 ug/ml after 18 hrs by checkerboard assay; format: functional
Summary of the method: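 Checkerboard broth microdilution in MHB: antibiotic serially diluted along one axis, adjuvant along the other (10 × 7 matrix). Inoculum from 0.5 McFarland saline suspension diluted 1:50 in MHB; 18 h at 37 °C. MIC taken as lowest concentration with no growth. FIC per agent = combination MIC/MIC alone; FIC index = sum (≤0.5 synergy).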

[19] = tested on: Pseudomonas aeruginosa; assay: Synergistic antibacterial activity against Pseudomonas aeruginosa PAO1 after 18 hrs in presence of chloramphen by checkerboard assay; format: functional; conditions: PAO1, 18 h; summary of the method: as §2
[20] = tested on: Pseudomonas aeruginosa; assay: Potentiation of minocycline-induced antibacterial activity against multidrug/extremely drug-resistant/colistin-susceptible Pseudomonas aeruginosa isolate P262-101856 at 4 ug/ml after 18 hrs by checkerboard assay; format: functional; summary of the method: as §1
[21] = tested on: Enterococcus faecium; assay: Antibacterial activity against Enterococcus faecium ATCC 27270 after 18 hrs by microtiter dilution assay; format: functional; conditions: ATCC 27270, 18 h; summary of the method: as §4
[22] = tested on: Pseudomonas aeruginosa; assay: Potentiation of rifampicin-induced antibacterial activity against Pseudomonas aeruginosa PAO200 harboring MexAB-oprM deletion mutant after 18 hrs by checkerboard assay; format: functional; summary of the method: as §1

What does the source list for `Cl.Cl.Cl.Cl.Cl.Cl.Cl.NCCCC[C@H](N)C(=O)N(CCCCCCCCCCCCO[C@@H]1[C@@H](O[C@H]2O[C@H](CO)[C@@H](O)[C@H](N)[C@H]2O)[C@H](N)C[C@H](N)[C@H]1O[C@H]1O[C@H](CN)[C@@H](O)C[C@H]1N)Cc1c2ccccc2c(Cl)c2ccccc12`?
fractional inhibitory concentration index (FICI) [1]: 0.02; fractional inhibitory concentration index (FICI) [2]: 0.071; Ratio [3]: 6; MIC [4]: 2 µg/mL; fractional inhibitory concentration index (FICI) [5]: 1.016; MIC [6]: 2 µg/mL; MIC [7]: 8 µg/mL; Activity [8]: Dose-dependent effect; MIC [9]: 16 µg/mL; fractional inhibitory concentration index (FICI) [10]: 0.563; Ratio [11]: 6; Ratio [12]: 6; Activity [13]: Active; fractional inhibitory concentration index (FICI) [14]: 0.531; fold change (FC) [15]: 32; MIC [16]: 16 µg/mL; MIC [17]: 8 µg/mL; fractional inhibitory concentration index (FICI) [18]: 0.141; MIC [19]: 4 µg/mL; fractional inhibitory concentration index (FICI) [20]: 0.133; MIC [21]: 8 µg/mL; fractional inhibitory concentration index (FICI) [22]: 0.129
